# Laboratory results reported in ChEMBL document CHEMBL1153112, “Identification of a series of substituted 2-piperazinyl-5-pyrimidylhydroxamic acids as potent histone deacetylase inhibitors” (Bioorg Med Chem Lett, 2010).
# pIC50: −log10 of the molar value.
# System: not listed separately
# Assay: Thermodynamic solubility in phosphate-citrate buffer at pH 4.6
# Format: physicochemical
# Conditions: not given
# In short: (§1)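 Thermodynamic solubility. About 2.5 mg of solid was weighed and equilibrated in phosphate-citrate buffer at the stated pH, then filtered where needed. The filtrate was diluted in 0.1 N HCl/acetonitrile (1/1) and the concentration measured by UPLC.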
row,SMILES,solubility thermodynamic [µg/mL]
1,O=C(NO)c1cnc(N2CCN(C(/C=C/c3ccccc3)CO)CC2)nc1 (stereo in doubt; 3a),> 10000

# System: A2780
# Assay: Antiproliferative activity against human A2780 cells
# Format: functional, cell-based
# Conditions: Homo sapiens, A2780
# In short: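 A2780 ovarian carcinoma proliferation assay in 384-well format, modified from the patent protocol. IC50 given as the mean of triplicate experiments ± SD; some values come from a single experiment.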
row,SMILES,pIC50
1,O=C(NO)c1cnc(N2CCN(C(/C=C/c3cccc(F)c3)CO)CC2)nc1 (centres undefined),7.44
2,O=C(NO)c1cnc(N2CCN(C(/C=C/c3ccccc3)CO)CC2)nc1 (stereo in doubt; 3a),7.60
3,COCC(/C=C/c1ccccc1)N1CCN(c2ncc(C(=O)NO)cn2)CC1 (centres undefined),7.35
4,CNC(=O)C(/C=C/c1ccccc1)N1CCN(c2ncc(C(=O)NO)cn2)CC1 (centres undefined),6.80
5,O=C(NO)c1cnc(N2CCC(CNC(/C=C/c3ccccc3)CO)CC2)nc1 (centres undefined),7.33
6,O=C(NO)c1cnc(N2CCN(C(/C=C/c3ccc(F)cc3)CO)CC2)nc1 (stereo in doubt; 3i),7.49
7,CN1CCN(CC(/C=C/c2ccccc2)N2CCN(c3ncc(C(=O)NO)cn3)CC2)CC1 (centres undefined),6.41
8,O=C(NO)c1cnc(N2CCOC(CNC(/C=C/c3ccccc3)CO)C2)nc1 (centres undefined),6.53
9,O=C(NO)c1cnc(N2CCN(S(=O)(=O)c3ccc4ccccc4c3)CC2)nc1 [R-306465],7.41
10,O=C(NO)c1cnc(N2CCN(C(/C=C/c3ccccc3F)CO)CC2)nc1 (centres undefined),> 7.52
11,O=C(NO)c1cnc(N2CCN(C(/C=C/c3ccccc3)C(=O)N3CCOCC3)CC2)nc1 (centres undefined),6.91
12,Cc1ccc(/C=C/C(CO)N2CCN(c3ncc(C(=O)NO)cn3)CC2)cc1 (centres undefined),7.74
13,O=C(NO)c1cnc(N2CCN(C(/C=C/c3ccccc3)CN3CCOCC3)CC2)nc1 (centres undefined),6.50
14,O=C(NO)c1cnc(N2CCN(C(/C=C/c3ccc(C(F)(F)F)cc3)CO)CC2)nc1 (centres undefined),7.19
15,O=C(NO)c1cnc(N2CCN(C(/C=C/c3ccc(-c4ccccc4)cc3)CO)CC2)nc1 (centres undefined),7.54
16,NC(/C=C/c1ccccc1)CN1CCN(c2ncc(C(=O)NO)cn2)CC1 (centres undefined),6.55
17,O=C(NO)c1cnc(N2CCN(C(/C=C/c3ccc(Cl)cc3)CO)CC2)nc1 (centres undefined),7.77
18,CC(/C=C/c1ccccc1)N1CCN(c2ncc(C(=O)NO)cn2)CC1 (centres undefined),7.70
19,COc1ccc(/C=C/C(CO)N2CCN(c3ncc(C(=O)NO)cn3)CC2)cc1 (centres undefined),7.74
20,O=C(NO)c1cnc(N2CCN(Cc3ccc4ccccc4c3)CC2)nc1,7.18
21,O=C(NO)c1cnc(N2CCC(NC(/C=C/c3ccccc3)CO)CC2)nc1 (centres undefined),6.66

# Same assay, conditions: a2780
row,SMILES,pIC50
1,O=C(NO)c1cnc(N2CCN(C(/C=C/c3ccccc3)CO)CC2)nc1 (stereo in doubt; 3a1),7.40
2,"O=C(NO)c1cnc(N2CCN(C(/C=C/c3ccc(F)cc3)CO)CC2)nc1 (single isomer, unassigned; (+))",7.57
3,"O=C(NO)c1cnc(N2CCN(C(/C=C/c3ccccc3)CO)CC2)nc1 (single isomer, unassigned; (-))",7.52
4,"O=C(NO)c1cnc(N2CCN(C(/C=C/c3ccc(F)cc3)CO)CC2)nc1 (single isomer, unassigned; (-))",7.51

# System: not listed separately
# Assay: Clearance in Sprague-Dawley rat at 2.5 mg/kg, iv administered in water at pH 4.4
# Format: ADME, organism-based
# Design: dose 2.5 mg/kg, route intravenous
# Conditions: in vivo
# In short: (§2)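 Male Sprague-Dawley rats. IV arm dosed at 2.5 mg/kg in water at pH 4.4; oral arm dosed at 10 mg/kg in water at pH 4.5. AUC0-inf taken for each route. Clearance and Vdss come from the IV arm. F (%) comes from the oral versus IV exposure.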
row,SMILES,clearance [mL/min/kg]
1,O=C(NO)c1cnc(N2CCN(C(/C=C/c3ccccc3)CO)CC2)nc1 (stereo in doubt; 3a),98.3
2,O=C(NO)c1cnc(N2CCN(S(=O)(=O)c3ccc4ccccc4c3)CC2)nc1 [R-306465],13.3
3,"O=C(NO)c1cnc(N2CCN(C(/C=C/c3ccc(F)cc3)CO)CC2)nc1 (single isomer, unassigned; (-))",76.7

# System: not listed separately
# Assay: Volume of distribution at steady state in Sprague-Dawley rat at 2.5 mg/kg, iv administered in water at pH 4.4
# Format: ADME, organism-based
# Design: dose 2.5 mg/kg, route intravenous
# Conditions: in vivo, read-out: Vdss
# In short: as §2
row,SMILES,Vd [L/kg]
1,O=C(NO)c1cnc(N2CCN(C(/C=C/c3ccccc3)CO)CC2)nc1 (stereo in doubt; 3a),5.8
2,O=C(NO)c1cnc(N2CCN(S(=O)(=O)c3ccc4ccccc4c3)CC2)nc1 [R-306465],0.6
3,"O=C(NO)c1cnc(N2CCN(C(/C=C/c3ccc(F)cc3)CO)CC2)nc1 (single isomer, unassigned; (-))",1.6

# Target: Histone deacetylase
# Assay: Inhibition of HDAC in human HeLa cells extractt
# Format: cell-free
# Conditions: not given
row,SMILES,IC50 [nM]
1,O=C(NO)c1cnc(N2CCN(C(/C=C/c3ccccc3)CO)CC2)nc1 (stereo in doubt; 3a1),1
2,O=C(NO)c1cnc(N2CCN(C(/C=C/c3cccc(F)c3)CO)CC2)nc1 (centres undefined),1.2
3,O=C(NO)c1cnc(N2CCN(C(/C=C/c3ccccc3)CO)CC2)nc1 (stereo in doubt; 3a),2
4,COCC(/C=C/c1ccccc1)N1CCN(c2ncc(C(=O)NO)cn2)CC1 (centres undefined),1.5
5,"O=C(NO)c1cnc(N2CCN(C(/C=C/c3ccccc3)CO)CC2)nc1 (single isomer, unassigned; (-))",1.8
6,CNC(=O)C(/C=C/c1ccccc1)N1CCN(c2ncc(C(=O)NO)cn2)CC1 (centres undefined),3.3
7,O=C(NO)c1cnc(N2CCC(CNC(/C=C/c3ccccc3)CO)CC2)nc1 (centres undefined),1.5
8,CN1CCN(CC(/C=C/c2ccccc2)N2CCN(c3ncc(C(=O)NO)cn3)CC2)CC1 (centres undefined),6.9
9,O=C(NO)c1cnc(N2CCOC(CNC(/C=C/c3ccccc3)CO)C2)nc1 (centres undefined),8
10,O=C(NO)c1cnc(N2CCN(C(/C=C/c3ccccc3F)CO)CC2)nc1 (centres undefined),2
11,O=C(NO)c1cnc(N2CCN(C(/C=C/c3ccccc3)C(=O)N3CCOCC3)CC2)nc1 (centres undefined),7
12,Cc1ccc(/C=C/C(CO)N2CCN(c3ncc(C(=O)NO)cn3)CC2)cc1 (centres undefined),1
13,O=C(NO)c1cnc(N2CCN(C(/C=C/c3ccccc3)CN3CCOCC3)CC2)nc1 (centres undefined),11
14,O=C(NO)c1cnc(N2CCN(C(/C=C/c3ccc(C(F)(F)F)cc3)CO)CC2)nc1 (centres undefined),2.1
15,O=C(NO)c1cnc(N2CCN(C(/C=C/c3ccc(-c4ccccc4)cc3)CO)CC2)nc1 (centres undefined),0.9
16,NC(/C=C/c1ccccc1)CN1CCN(c2ncc(C(=O)NO)cn2)CC1 (centres undefined),3.8
17,O=C(NO)c1cnc(N2CCN(C(/C=C/c3ccc(Cl)cc3)CO)CC2)nc1 (centres undefined),1.2
18,CC(/C=C/c1ccccc1)N1CCN(c2ncc(C(=O)NO)cn2)CC1 (centres undefined),1.7
19,COc1ccc(/C=C/C(CO)N2CCN(c3ncc(C(=O)NO)cn3)CC2)cc1 (centres undefined),0.95
20,O=C(NO)c1cnc(N2CCN(Cc3ccc4ccccc4c3)CC2)nc1,1.5
21,O=C(NO)c1cnc(N2CCC(NC(/C=C/c3ccccc3)CO)CC2)nc1 (centres undefined),7

# System: not listed separately
# Assay: AUC (0 to infinity) in Sprague-Dawley rat at 2.5 mg/kg, iv administered in water at pH 4.4
# Format: ADME, organism-based
# Design: time infinity, dose 2.5 mg/kg, route intravenous
# Conditions: plasma
# In short: as §2
row,SMILES,AUC(0-inf) [ng·h/mL]
1,O=C(NO)c1cnc(N2CCN(C(/C=C/c3ccccc3)CO)CC2)nc1 (stereo in doubt; 3a),413
2,O=C(NO)c1cnc(N2CCN(S(=O)(=O)c3ccc4ccccc4c3)CC2)nc1 [R-306465],2650
3,"O=C(NO)c1cnc(N2CCN(C(/C=C/c3ccc(F)cc3)CO)CC2)nc1 (single isomer, unassigned; (-))",521

# System: not listed separately
# Assay: Oral bioavailability in Sprague-Dawley rat at 10 mg/kg administered in water at pH 4.5
# Format: ADME, organism-based
# Conditions: in vivo
# In short: as §2
row,SMILES,bioavailability [%]
1,O=C(NO)c1cnc(N2CCN(C(/C=C/c3ccccc3)CO)CC2)nc1 (stereo in doubt; 3a),19
2,O=C(NO)c1cnc(N2CCN(S(=O)(=O)c3ccc4ccccc4c3)CC2)nc1 [R-306465],20
3,"O=C(NO)c1cnc(N2CCN(C(/C=C/c3ccc(F)cc3)CO)CC2)nc1 (single isomer, unassigned; (-))",22

# System: not listed separately
# Assay: Half life in Sprague-Dawley rat at 2.5 mg/kg, iv administered in water at pH 4.4 measured 1 to 4 hrs post dose
# Format: ADME, organism-based
# Design: dose 2.5 mg/kg, route intravenous
# Conditions: in vivo
# In short: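 Male Sprague-Dawley rats given 2.5 mg/kg IV in water at pH 4.4. Terminal half-life fitted over the 1 h to 4 h post-dose window.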
row,SMILES,half-life [h]
1,"O=C(NO)c1cnc(N2CCN(C(/C=C/c3ccc(F)cc3)CO)CC2)nc1 (single isomer, unassigned; (-))",0.8

# System: not listed separately
# Assay: Half life in Sprague-Dawley rat at 2.5 mg/kg, iv administered in water at pH 4.4 measured 2 to 8 hrs post dose
# Format: ADME, organism-based
# Design: dose 2.5 mg/kg, route intravenous
# Conditions: in vivo
# In short: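 Male Sprague-Dawley rats given 2.5 mg/kg IV in water at pH 4.4. Half-life estimated from the 2 h to 8 h post-dose interval.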
row,SMILES,half-life [h]
1,O=C(NO)c1cnc(N2CCN(C(/C=C/c3ccccc3)CO)CC2)nc1 (stereo in doubt; 3a),2.6
2,O=C(NO)c1cnc(N2CCN(S(=O)(=O)c3ccc4ccccc4c3)CC2)nc1 [R-306465],1.5

# System: not listed separately
# Assay: AUC (0 to infinity) in Sprague-Dawley rat at 10 mg/kg, po administered in water at pH 4.5
# Format: ADME, organism-based
# Design: time infinity, dose 10 mg/kg, route oral
# Conditions: plasma
# In short: as §2
row,SMILES,AUC(0-inf) [ng·h/mL]
1,O=C(NO)c1cnc(N2CCN(C(/C=C/c3ccccc3)CO)CC2)nc1 (stereo in doubt; 3a),316
2,O=C(NO)c1cnc(N2CCN(S(=O)(=O)c3ccc4ccccc4c3)CC2)nc1 [R-306465],3380
3,"O=C(NO)c1cnc(N2CCN(C(/C=C/c3ccc(F)cc3)CO)CC2)nc1 (single isomer, unassigned; (-))",466

# System: not listed separately
# Assay: Thermodynamic solubility in phosphate-citrate buffer at pH 7.4
# Format: physicochemical
# Conditions: not given
# In short: as §1
row,SMILES,solubility thermodynamic [µg/mL]
1,O=C(NO)c1cnc(N2CCN(C(/C=C/c3ccccc3)CO)CC2)nc1 (stereo in doubt; 3a),1100

# System: not listed separately
# Assay: Thermodynamic solubility in phosphate-citrate buffer at pH 7.7
# Format: physicochemical
# Conditions: not given
# In short: as §1
row,SMILES,solubility thermodynamic [µg/mL]
1,O=C(NO)c1cnc(N2CCN(S(=O)(=O)c3ccc4ccccc4c3)CC2)nc1 [R-306465],< 100

# System: A2780
# Assay: Anticancer activity against human A2780 cells expressing p21 waf1,cip1 xenografted in athymic nude mouse assessed as fold increase in fluorescence at 40 mg/kg, po administered once for 3 days relative to R306465
# Format: functional
# Conditions: not given
# In short: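 A2780 ovarian carcinoma cells engineered to express ZsGreen under the p21waf1,cip1 promoter were grafted subcutaneously into athymic nude mice. Animals were dosed orally at 40 mg/kg for 3 days. In vivo fluorescence induction was then read by noninvasive whole-body imaging and expressed as fold increase versus reference R306465 set at 1.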
row,SMILES,fold change (FC)
1,O=C(NO)c1cnc(N2CCN(C(/C=C/c3ccccc3)CO)CC2)nc1 (stereo in doubt; 3a),5
2,NC(/C=C/c1ccccc1)CN1CCN(c2ncc(C(=O)NO)cn2)CC1 (centres undefined),0.5
